For assay [1], the system named is A549. Kind of assay: Cytotoxicity against human A549 cells assessed as reduction in cell viability after 48 hrs by SRB assay. The class given is functional, cell-based. The settings on record: A549, 48 h. A digest of the protocol: (§1)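 SRB assay. Compounds active at 10 µM in the primary screen were retested at 1, 2.5 and 5 µM, and IC50 was calculated from these concentrations. The normal breast epithelial line fR2 was tested alongside the cancer lines.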
(Sulforhodamine B stains cellular protein and so reports cell mass.)

Assay [2] deals with MIA PaCa-2. The assay is described as follows: Cytotoxicity against human MIAPaCa2 cells assessed as reduction in cell viability after 48 hrs by SRB assay. The class given is functional, cell-based. The settings on record: MIA PaCa-2, 48 h. In a few lines:
as §1

Assay [3] in a line: Selectivity index, ratio of IC50 for human FR2 cells to IC50 for human MCF7 cells. The class given is functional. In a few lines: (§2)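 Selectivity index is the IC50 in normal breast epithelial fR2 cells divided by the IC50 in each cancer line. All IC50 values come from the SRB assay.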
Assay [4] has as its system MCF7. The assay is described as follows: Growth inhibition of human MCF7 cells at 10 uM after 48 hrs by SRB assay relative to control. The settings on record: MCF7, 48 h, read-out: GI. It is filed as functional. A digest of the protocol:
(§3)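 Primary SRB screen of every compound at a single concentration of 10 µM. Growth inhibition is expressed relative to control.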

The subject of assay [5] is PC-3. The assay is described as follows: Growth inhibition of human PC3 cells at 10 uM after 48 hrs by SRB assay relative to control. It is filed as functional. The conditions noted are these: PC-3, 48 h, read-out: GI. A digest of the protocol:
as §3

Assay [6] can be described thus: Selectivity index, ratio of IC50 for human FR2 cells to IC50 for human A549 cells. The class given is functional. In a few lines:
as §2

For assay [7], the system named is MCF7. Kind of assay: Cytotoxicity against human MCF7 cells assessed as reduction in cell viability after 48 hrs by SRB assay. It is filed as functional, cell-based. The conditions noted are these: MCF7, 48 h. A digest of the protocol:
as §1

Assay [8] deals with HCT-116. The assay is described as follows: Cytotoxicity against human HCT116 cells assessed as reduction in cell viability after 48 hrs by SRB assay. It is filed as functional, cell-based. The conditions noted are these: HCT-116, 48 h. In a few lines: as §1
Assay [9] can be described thus: Selectivity index, ratio of IC50 for human FR2 cells to IC50 for human PC3 cells. It is filed as functional. In a few lines:
as §2

The nature of assay [10]: Selectivity index, ratio of IC50 for human FR2 cells to IC50 for human MIAPaCa2 cells. The class given is functional. A digest of the protocol: as §2
The subject of assay [11] is PC-3. The assay is described as follows: Cytotoxicity against human PC3 cells assessed as reduction in cell viability after 48 hrs by SRB assay. The settings on record: PC-3, 48 h. The class given is functional, cell-based. A digest of the protocol: as §1
The nature of assay [12]: Cytotoxicity against human FR2 cells assessed as reduction in cell viability after 48 hrs by SRB assay. The conditions noted are these: FR2, 48 h. The class given is cell-based. In a few lines: as §1
The test system of assay [13] is A549. The assay is described as follows: Growth inhibition of human A549 cells at 10 uM after 48 hrs by SRB assay relative to control. It is filed as functional. The conditions noted are these: A549, 48 h, read-out: GI. A digest of the protocol: as §3
A short description of assay [14]: Selectivity index, ratio of IC50 for human FR2 cells to IC50 for human HCT116 cells. It is filed as functional. A digest of the protocol:
as §2

The test system of assay [15] is HCT-116. The assay is described as follows: Growth inhibition of human HCT116 cells at 10 uM after 48 hrs by SRB assay relative to control. The settings on record: HCT-116, 48 h, read-out: GI. The class given is functional. In a few lines:
as §3

Assay [16] concerns MIA PaCa-2. Kind of assay: Growth inhibition of human MIAPaCa2 at 10 uM after 48 hrs by SRB assay relative to control. The class given is functional. The settings on record: MIA PaCa-2, 48 h, read-out: GI. A digest of the protocol: as §3

In general, IC50 refers to the concentration that inhibits the measured activity by half. Consider `C=C(C)[C@@H]1CC[C@]2(C(=O)O)CC[C@]3(C)[C@H](CC[C@@H]4[C@@]5(C)C/C(=C\c6ccccc6Br)C(=O)C(C)(C)[C@@H]5CC[C@]43C)[C@@H]12`, for which the half-maximal inhibitory concentration (IC50) came to 6.1 µM in the assay with A549 [1]; 4.04 µM in the assay on MIA PaCa-2 [2]; 7.7 µM in the assay with MCF7 [7]; 4.3 µM with HCT-116 [8]; 7.6 µM in the assay with PC-3 [11]; 19 µM in assay [12]. Also, the “Ratio IC50” value in assay [3] came out at 2.464; in assay [6], 3.111; in assay [9] it was 2.497; in assay [10], 4.698; in [14], 4.413. Further, the inhibition of growth at 10 µM in the assay on MCF7 [4] turned out to be 80%; with PC-3 [5] it was 77%; with A549 [13] it was 90%; in the assay with HCT-116 [15] it was 86%; with MIA PaCa-2 [16], 81%.

For `C=C(C)[C@@H]1CC[C@]2(C(=O)O)CC[C@]3(C)[C@H](CC[C@@H]4[C@@]5(C)C/C(=C\c6ccc(OC)cc6)[C@H](O)C(C)(C)[C@@H]5CC[C@]43C)[C@@H]12`, the concentration for half-maximal inhibition (IC50) in the assay on A549 [1] was found to be 4.3 µM; in the assay with MIA PaCa-2 [2], 6.4 µM; with MCF7 [7], 6.9 µM; in the assay on HCT-116 [8], 4.9 µM; in the assay with PC-3 [11], 7.4 µM; in assay [12], 21.6 µM. The “Ratio IC50” value in assay [3] is given as 3.126; in assay [6], 5.016; in assay [9], 2.914; in assay [10] it was 3.37; in assay [14], 4.402. For the same compound, the inhibition of growth at 10 µM in the assay on MCF7 [4] stood at 69%; in the assay on PC-3 [5], 52%; in the assay on A549 [13] it was 54%; with HCT-116 [15], 63%; in the assay on MIA PaCa-2 [16], 67%.

As to `C=C(C)[C@@H]1CC[C@]2(C(=O)O)CC[C@]3(C)[C@H](CC[C@@H]4[C@@]5(C)C/C(=C\c6ccc(OC)cc6)C(=O)C(C)(C)[C@@H]5CC[C@]43C)[C@@H]12`, the IC50 in the assay with A549 [1] is 5.1 µM; in the assay with MIA PaCa-2 [2], 7.07 µM; in the assay with MCF7 [7], 6.8 µM; in the assay with HCT-116 [8], 5.4 µM; in the assay with PC-3 [11] it was 6.8 µM; in assay [12], 23.9 µM. For the same compound, the “Ratio IC50” value in assay [3] came to 3.522; in [6], 4.696; in assay [9], 3.522; in assay [10], 3.387; in assay [14], 4.435. The inhibition of growth at 10 µM is 88% with MCF7 [4]; 81% with PC-3 [5]; 94% with A549 [13]; 69% with HCT-116 [15]; 71% in the assay on MIA PaCa-2 [16].

Consider `C=C(C)[C@@H]1CC[C@]2(C(=O)O)CC[C@]3(C)[C@H](CC[C@@H]4[C@@]5(C)C/C(=C\c6cccnc6)C(=O)C(C)(C)[C@@H]5CC[C@]43C)[C@@H]12`, for which the half-maximal inhibitory concentration (IC50) stood at 3.1 µM with A549 [1]; 4.9 µM with MIA PaCa-2 [2]; 2.6 µM in the assay with MCF7 [7]; 1.97 µM in the assay on HCT-116 [8]; 6.6 µM in the assay with PC-3 [11]; 100 µM in assay [12]. Further, the “Ratio IC50” value in [3] is on record as 38.46; in assay [6] it was 32.25; in assay [9], 15.15; in [10], 20.4; in assay [14], 50.76. For the same compound, the inhibition of growth at 10 µM amounted to 97% in the assay on MCF7 [4]; 67% with PC-3 [5]; 94% in the assay with A549 [13]; 96% in the assay on HCT-116 [15]; 97% in the assay with MIA PaCa-2 [16].

Consider `C=C(C)[C@@H]1CC[C@]2(C(=O)O)CC[C@]3(C)[C@H](CC[C@@H]4[C@@]5(C)C/C(=C\c6cccc(Br)c6)[C@H](O)C(C)(C)[C@@H]5CC[C@]43C)[C@@H]12`, for which the IC50 was 3.6 µM in the assay on A549 [1]; 14.4 µM in the assay on MIA PaCa-2 [2]; 8.06 µM in the assay on MCF7 [7]; over 10 µM in the assay with HCT-116 [8]; 5.5 µM in the assay on PC-3 [11]; 15 µM in assay [12]. For the same compound, the “Ratio IC50” value in assay [3] was 1.86; in assay [6] it was 4.16; in assay [9] it was 2.72; in assay [10], 1.041. In addition, the inhibition of growth at 10 µM in the assay with MCF7 [4] came out at 65%; in the assay on PC-3 [5], 59%; in the assay on A549 [13], 90%; in the assay on HCT-116 [15], 46%; in the assay on MIA PaCa-2 [16], 22%.

As to `C=C(C)[C@@H]1CC[C@]2(C(=O)O)CC[C@]3(C)[C@H](CC[C@@H]4[C@@]5(C)C/C(=C\c6ccsc6)C(=O)C(C)(C)[C@@H]5CC[C@]43C)[C@@H]12`, the IC50 amounted to 3.9 µM in the assay with A549 [1]; 5.3 µM with MIA PaCa-2 [2]; 2.9 µM in the assay on MCF7 [7]; 5.1 µM with HCT-116 [8]; 6.7 µM in the assay on PC-3 [11]; 20.7 µM in assay [12]. For the same compound, the “Ratio IC50” value in [3] turned out to be 7.151; in [6] it was 5.317; in [9], 3.095; in [10] it was 3.913; in [14], 4.066. In addition, the inhibition of growth at 10 µM was 92% in the assay with MCF7 [4]; 82% with PC-3 [5]; 95% in the assay on A549 [13]; 91% in the assay with HCT-116 [15]; 76% in the assay with MIA PaCa-2 [16].

For the compound `C=C(C)[C@@H]1CC[C@]2(C(=O)O)CC[C@]3(C)[C@H](CC[C@@H]4[C@@]5(C)C/C(=C\c6ccc(Br)o6)C(=O)C(C)(C)[C@@H]5CC[C@]43C)[C@@H]12`, the IC50 in the assay with A549 [1] worked out at 2.9 µM; with MIA PaCa-2 [2] it was 5.2 µM; in the assay with MCF7 [7] it was 5.6 µM; with HCT-116 [8] it was 2.9 µM; in the assay with PC-3 [11], 5.7 µM; in assay [12], 13.6 µM. Further, the “Ratio IC50” value in assay [3] came to 2.432; in [6], 4.69; in [9], 2.389; in assay [10] it was 2.619; in assay [14], 4.696. The inhibition of growth at 10 µM in the assay with MCF7 [4] was 92%; in the assay on PC-3 [5], 79%; in the assay on A549 [13] it was 91%; with HCT-116 [15] it was 87%; in the assay with MIA PaCa-2 [16] it was 75%.

On to `C=C(C)[C@@H]1CC[C@]2(C(=O)O)CC[C@]3(C)[C@H](CC[C@@H]4[C@@]5(C)C/C(=C\c6ccc(F)cc6)C(=O)C(C)(C)[C@@H]5CC[C@]43C)[C@@H]12`, for which the concentration for half-maximal inhibition (IC50) in the assay on A549 [1] came out at 2.6 µM; in the assay on MIA PaCa-2 [2] it was 5.4 µM; in the assay on MCF7 [7] it was 4.4 µM; in the assay on HCT-116 [8], 3.6 µM; with PC-3 [11] it was 6.4 µM; in assay [12], 71.1 µM. For the same compound, the “Ratio IC50” value is given as 16.15 in assay [3]; 27.33 in [6]; 11.1 in [9]; 13.15 in assay [10]; 19.73 in assay [14]. Also, the inhibition of growth at 10 µM in the assay with MCF7 [4] stood at 95%; with PC-3 [5], 95%; in the assay with A549 [13], 92%; in the assay on HCT-116 [15], 99%; with MIA PaCa-2 [16], 96%.

In the case of `C=C(C)[C@@H]1CC[C@]2(C(=O)O)CC[C@]3(C)[C@H](CC[C@@H]4[C@@]5(C)C/C(=C\c6ccc(F)c(Br)c6)C(=O)C(C)(C)[C@@H]5CC[C@]43C)[C@@H]12`, the IC50 in the assay with A549 [1] amounted to 3.9 µM; in the assay with MIA PaCa-2 [2], 6.9 µM; with MCF7 [7], 7.07 µM; in the assay with HCT-116 [8], 5.8 µM; with PC-3 [11], 8.02 µM; in assay [12], 47.2 µM. Also, the “Ratio IC50” value in assay [3] is listed as 6.671; in assay [6], 12.09; in [9], 5.881; in assay [10], 6.836; in [14] it was 8.132. Moreover, the inhibition of growth at 10 µM in the assay with MCF7 [4] worked out at 85%; with PC-3 [5], 71%; with A549 [13], 89%; in the assay on HCT-116 [15], 89%; in the assay on MIA PaCa-2 [16], 82%.

(Values after ChEMBL document CHEMBL4052644, “Synthesis of novel benzylidene analogues of betulinic acid as potent cytotoxic agents” (Eur J Med Chem, 2017).)
